Screens from PubChem BioAssay.
Sampled rows, rich in hits. Any-hit rate of the full collection: about 1.8%.
M4 PAM – human M4 muscarinic receptor positive allosteric modulators, primary screen, CHO-K1 cells, Fluo-8 calcium fluorescence; Muscarinic acetylcholine receptor M4 (Homo sapiens), P08173; CHO-K1 hM4/Gqi5, ACh EC20; 0% = ACh EC20, 100% = maximal ACh; activation, % at 3 µM; 360,000 compounds, 0.4% hits; AID 624126, 2012;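 active = activation above its plate's cutoff, the mean activation of sample wells plus 3 SD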
CHRM4 agonist – human M4 muscarinic receptor agonists, primary screen, CHO-K1 cells, Fluo-8 calcium fluorescence | Muscarinic acetylcholine receptor M4 (Homo sapiens), P08173 | CHO-K1 hM4/Gqi5; vehicle 0%, full acetylcholine response 100% | activation, % at 3 µM | 360,000 compounds, 0.14% hits | AID 624127, 2012;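 active = activation above the run mean over all test wells plus 3 SD, cut at about 32% in these data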;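 note: peak over basal fluorescence ratio per well then scaled between controls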
CHRM5 antagonist – human M5 muscarinic receptor antagonists, primary screen, CHO cells, Fluo-8 calcium fluorescence; Muscarinic acetylcholine receptor M5 (Homo sapiens), P08912; CHO-hM5 cells, ACh EC80; inhibition, % at 3 µM; 360,000 compounds, 0.59% hits;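 active = inhibition above a per-plate cutoff, the mean of that plate's test compounds plus 3 SD, cut at about 27% in these data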
Target sequence (P08912 whole entry, looked up): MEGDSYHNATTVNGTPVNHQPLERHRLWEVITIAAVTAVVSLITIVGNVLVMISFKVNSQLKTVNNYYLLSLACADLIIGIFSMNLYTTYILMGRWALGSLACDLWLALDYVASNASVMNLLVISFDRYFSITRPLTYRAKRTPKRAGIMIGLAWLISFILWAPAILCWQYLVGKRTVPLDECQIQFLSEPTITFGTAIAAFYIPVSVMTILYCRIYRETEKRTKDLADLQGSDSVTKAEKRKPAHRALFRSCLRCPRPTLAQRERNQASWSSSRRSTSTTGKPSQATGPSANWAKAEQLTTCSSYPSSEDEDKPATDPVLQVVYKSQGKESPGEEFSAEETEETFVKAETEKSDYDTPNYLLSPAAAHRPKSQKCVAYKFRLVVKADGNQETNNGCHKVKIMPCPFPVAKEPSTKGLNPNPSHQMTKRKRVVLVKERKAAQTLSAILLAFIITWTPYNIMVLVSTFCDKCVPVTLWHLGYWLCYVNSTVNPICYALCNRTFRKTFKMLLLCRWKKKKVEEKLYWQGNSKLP
M4 antag – human M4 muscarinic receptor antagonists, primary screen, CHO cells, Fluo-8 calcium fluorescence; inhibition, % at 3 µM; CHO-hM4 cells, ACh EC80; Muscarinic acetylcholine receptor M4 (Homo sapiens), P08173; AID 624125, 2012; 360,000 compounds, 0.73% hits;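 active = inhibition above its plate's cutoff, the mean inhibition of sample wells plus 3 SD, cut at about 27% in these data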
CHRM5 PAM – human M5 muscarinic receptor positive allosteric modulators, primary screen, CHO-K1 cells, Fluo-8 calcium fluorescence; Muscarinic acetylcholine receptor M5 (Homo sapiens), P08912; activation, % at 3 µM; 360,000 compounds, 0.3% hits; CHO-K1 hM5, ACh EC20 PAM; 0% = ACh EC20, 100% = ACh EC100;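 active = activation above the run cutoff, the mean activation of all test compounds plus 3 SD, cut at about 18% in these data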
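system = human M5 receptor in CHO-K1 cells | compound = one concentration, 3 µM final (nominal) | schedule = Post-acetylcholine fluorescence recording 140 s | signal = Fluo-8 calcium dye fluorescence, kinetic read | benchmarks = low control EC20 acetylcholine (0%), high control EC100 acetylcholine (100%) | repeats = singlicate, one well per test compound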
CHRM5 agonist – human M5 muscarinic receptor agonists, primary screen, CHO-K1 cells, Fluo-8 calcium fluorescence; Muscarinic acetylcholine receptor M5 (Homo sapiens), P08912; CHO-K1 hM5 cells; 0% DMSO wells, 100% maximal acetylcholine response; activation, % at 3 µM; 360,000 compounds, 0.19% hits; AID 624037, 2012;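 active = activation above the run's mean over test compounds plus 3 SD, cut at about 23% in these data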;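 note: signal is peak over basal fluorescence ratio across the kinetic read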
Of the large screens only hits and unclear results are named; the others gave an inactive call.

COC(=O)[C@@H](NCc1cccc(CN([C@H](C(=O)OC)C(C)C)S(C)(=O)=O)c1)C(C)C	none
CN(C)Cc1c(C(=O)N/N=C/C2CC=CCC2)nnn1-c1nonc1N (stereo not given)	none
CCOC(=O)C1CCCN(C(=O)Cn2nc(C)c3c(C)n(-c4ccccc4)nc3c2=O)C1 (stereo not given)	M4 PAM 17
Cc1cccc(C)c1NC(=O)CNCC(=O)Nc1c(C)cccc1C	none
CCCCCCCCCn1c2c(c(=N)c3c1CCC3)CCC2	CHRM5 antagonist 39.9, M4 antag 50.0
CCCCn1c(N)c(N(CCOC)C(=O)c2cc(CC)c(C)s2)c(=O)[nH]c1=O	none
CCN1CCN(C(=S)Nc2ccc3nc4n(c(=O)c3c2)CCCCC4)CC1	M4 PAM 27
CC(c1nccs1)N(C)C(=O)c1ccc(OC2CCN(CCc3ccccc3)CC2)cc1 (stereo not given)	CHRM5 antagonist 36, M4 antag 31
Cc1cccc(C)c1NC(=O)C(c1ccc(C(F)(F)F)cc1)n1c(=O)c(-c2ccccc2)nc2ccccc21 (stereo not given)	none
COc1ccccc1CC(=O)NCCN1CCCCC1	none
O=S(=O)(/N=C(/Nc1cccnc1)c1ccccc1)c1ccc(F)cc1F	none
CCN(CC)CCC#CC(O)(c1ccccc1)C1CCCCC1 (stereo not given)	CHRM5 antagonist 98, M4 antag 94
O=c1c2ccccc2oc2nc(-c3ccco3)n(Cc3ccccc3)c(=O)c12	CHRM5 PAM 37
O=C(CN(Cc1ccco1)C(=O)c1cc(=O)[nH]c2ccccc12)Nc1ccccc1C(F)(F)F	none
NC(=O)CC(NC(=O)Cc1cccc2ccccc12)c1ccc(NCCOc2ccccc2)c([N+](=O)[O-])c1 (stereo not given)	M4 PAM 27.5
O=C(Nc1ccc(Cl)cc1)Nc1csc([N+](=O)[O-])c1	CHRM5 antagonist 37
O=C(NCc1cccnc1)C(=O)C1C(=O)Nc2ccccc21 (stereo not given)	CHRM5 PAM 18
Cc1ccn2c(NC(=O)c3ccccc3)c(-c3cccs3)nc2c1	none
O=C(Nc1cccc(-n2cnnn2)c1)c1ccc(OC(F)(F)F)cc1	none
Cn1c(=O)cc(SCC(=O)NCCC2=CCCCC2)c2ccc(Cl)cc21	none
CC(=O)OCC(=O)[C@@]1(OC(C)=O)[C@@H](C)C[C@H]2[C@@H]3C[C@H](F)C4=CC(=O)C=C[C@]4(C)[C@@]3(F)[C@@H](O)C[C@@]21C	M4 antag 41.3
N#CC(=C1C=C(Br)C(=NO)C=C1Cl)c1cccc2ccccc12	none
CN(CC(=O)Nc1ccc(C#N)cc1)Cc1ccc(Cl)cc1	none
O=C(NC1CCSc2ccccc21)c1cccc(OC(F)F)c1 (stereo not given)	none
Cc1[nH]c2ccccc2c1C(=O)CSc1nc2ccccc2c(=O)n1CCCN1CCOCC1	M4 antag 27
CCc1ccc(C2CC(c3ccccc3)Nc3nc(N)nn32)cc1 (stereo not given)	none
COCCCn1c(SCC(=O)NC(C)C)nnc1-c1ccccc1	CHRM5 PAM 19
CCOC(=O)C1CCCN(S(=O)(=O)c2ccc(S(=O)(=O)N(CC)CC)cc2)C1 (stereo not given)	CHRM5 antagonist 33
CCNc1nc(NC(C)C)nc(N(C)C#N)n1	none
O=C(CNC(=O)c1cccs1)Nc1ccc(N2CCOCC2)cc1	none
CCC(=O)Nc1cccc(NC(=O)CSc2nnc(C3CC3)n2C)c1	CHRM5 PAM 36
Cc1nn(C)cc1C(C(=O)NC1CCCCC1)N(C(=O)c1cnccn1)c1ccc(Oc2ccccc2)cc1 (stereo not given)	M4 PAM 24
NC1(C(=O)O)CSSC1	none
O=C(OCCN1CCOCC1)c1ccc(Cl)cc1Cl	M4 PAM 15
O=C(NNC(=O)c1cc(-c2cccnc2)nc2ccccc12)Nc1ccc(Cl)cc1	CHRM5 antagonist 38, M4 antag 30
CN(C)CCCN(C(=O)c1cc(Cl)sc1Cl)c1nc2cc3c(cc2s1)OCO3	CHRM5 antagonist 42, M4 antag 62
CCN(CC)S(=O)(=O)c1ccc(N2CCOCC2)c(NC(=O)c2ccc(F)cc2)c1	none
CCN(CC)CCC(O)(c1ccccc1)C1CCCCC1 (stereo not given)	CHRM5 antagonist 89, M4 antag 85
CCn1cc([N+](=O)[O-])c(C(=O)N2N=C(c3cccc4ccccc34)CC2c2ccccc2O)n1 (stereo not given)	CHRM5 PAM 29
O=C1CCCCC(=O)N(c2ccccc2)c2ccccc21	CHRM5 PAM 18
Cc1cc(C)n(S(=O)(=O)c2ccc(C(C)(C)C)cc2)n1	M4 antag 29
CC(=O)OCC(=O)[C@@]1(O)CC[C@H]2[C@@H]3CCC4=CC(=O)C=C[C@]4(C)[C@H]3[C@@H](O)C[C@@]21C	none
CN1CCCC(C#CC(O)(c2ccccc2)c2ccccc2)C1 (stereo not given)	CHRM5 antagonist 98, M4 antag 74
Cc1occc1C(=O)Nc1ccc(Br)cc1F	CHRM5 PAM 30
CCN(CC)CCCNC(=O)c1[nH]c2ccccc2c1Sc1ccc(Cl)cc1	none
CC(CCc1ccc(O)cc1)NCCC(c1ccccc1)c1ccccc1 (stereo not given)	CHRM4 agonist 33, M4 antag 32
CCOc1ccccc1C(=O)OCC(=O)NCC1CCCCC1	M4 antag 41.9
COc1ccc(-n2nc(C(=O)NCC(=O)NC3CCCCC3)c3ccccc3c2=O)cc1	none
Cc1cc(-c2cc(-c3ccccc3)on2)nc(NCC2CC2)n1	M4 PAM 29
CCOc1ccc(S(=O)(=O)N2CCOCC2)cc1NC(=O)CCN1C(=O)NC2(CCCC2)C1=O	none
COc1cccc(C(C(=O)NCC2CCCO2)N(C(=O)Cn2nnc3ccccc32)c2ccc(NC(C)=O)cc2)c1 (stereo not given)	none
N#CNC(=Nc1ccccc1)SCc1ccc(C(=O)O)cc1	none
O=C(COc1ccc2ccc(=O)oc2c1)NCCCn1ccnc1	none
Cn1ccc(C(=O)N/N=C/c2c[nH]c3ccccc23)n1	CHRM5 PAM 28
NC(=O)C1CCN(Cc2ccc(OCc3ccccc3)cc2)CC1	none
COc1ccc(CCN(C)C(=O)c2ccc(C)c(S(=O)(=O)N3CCCCC3)c2)cc1OC	none
C=CCOc1ccc(/C=C/C(=O)OCC(=O)NCc2cccs2)cc1	none
Cc1ccc(-c2nc(CS(=O)CC(=O)NCc3ccco3)c(C)o2)cc1 (stereo not given)	none
COc1ccc(N(C)S(=O)(=O)c2cccc(C(=O)OCC(=O)c3c(N)n(C)c(=O)n(C)c3=O)c2)cc1	M4 antag 38.0
CCOC(=O)c1sc(NCc2ccco2)c(-c2nc3ccccc3s2)c1N	none
